Test [1] in a line: Inhibition of protein A binding to horseradish peroxidase-conjugated human IgG in PBS solution by Protein A human IgG competitive ELISA. The procedure, abridged: (§1)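 Plate wells coated overnight at 4 °C with protein A (0.8 ug/well), washed with PBS, and blocked with 2% BSA for 1 h at 37 °C. Compound diluted in PBS or PBS–20% DMSO was added with HRP-conjugated human IgG and incubated 1 h at 37 °C. After washing, bound HRP-IgG was developed with ABTS for 20 min in the dark at room temperature and read at 405 nm. IC50 is the concentration inhibiting 50% binding.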
In general terms: In an ELISA, binding on a coated surface is turned into a signal by an enzyme label.

A short description of test [2]: Inhibition of protein A binding to heat aggregated human IgG.
For test [3], the target named is T1, Low affinity immunoglobulin gamma Fc region receptor II-a (Homo sapiens, UniProt P12318).
T1 sequence (P12318 whole entry): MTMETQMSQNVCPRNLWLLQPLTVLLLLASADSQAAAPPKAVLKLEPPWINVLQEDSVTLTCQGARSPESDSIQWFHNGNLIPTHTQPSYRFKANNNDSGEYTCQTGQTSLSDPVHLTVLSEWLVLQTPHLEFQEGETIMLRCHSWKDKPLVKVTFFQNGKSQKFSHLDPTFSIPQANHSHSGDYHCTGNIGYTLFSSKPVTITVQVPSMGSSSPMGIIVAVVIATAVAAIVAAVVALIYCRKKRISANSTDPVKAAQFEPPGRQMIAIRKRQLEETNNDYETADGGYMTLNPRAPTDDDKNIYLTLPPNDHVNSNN
Nature of the test: Inhibition of heat aggregated human IgG binding to human Fc-gamma-R2a.

In test [4] the target is Low affinity immunoglobulin gamma Fc region receptor III-B (Homo sapiens, UniProt O75015). Briefly: Inhibition of heat aggregated human IgG binding to human Fc-gamma-R3b.
Test [5] relates to Mus musculus. Briefly: Reduction of anti-dsDNA antibody levels in NZB/NZW-F1 mouse systemic lupus erythematosus model at 50 mg/kg, iv administered once weekly starting from week 12 relative to untreated control. In kind it is functional. In short, it runs like this:
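NZB/NZW F1 hybrid mice were given 50 mg/kg intravenously once weekly from week 12, against vehicle-treated controls. Serum anti-dsDNA autoantibodies were measured by a literature method, and total IgG was also monitored.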

For test [6], the system named is Mus musculus. Nature of the test: Reduction of antibody immune complexes in NZB/NZW-F1 mouse systemic lupus erythematosus model at 50 mg/kg, iv administered once weekly starting from week 12 relative to untreated control. In kind it is functional, organism-based. Further details: dose 50 mg/kg.
In test [7] the test system is Mus musculus. Briefly: Reduction of immune complex deposits in homozygous fas mutant MRL/lpr mouse systemic lupus erythematosus model at 50 mg/kg, iv administered once weekly for 5 consecutive weeks between 18 and 22 weeks by electron microscopy. In kind it is functional, organism-based. Further details: dose 50 mg/kg. In short, it runs like this:
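MRL/lpr mice (homozygous fas mutation) received 50 mg/kg or vehicle intravenously once a week for 5 consecutive weeks, between weeks 18 and 22. Mice were then sacrificed, and immune complex deposition in kidney tissue was recorded by electron microscopy.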

The nature of test [8]: Inhibition of protein A binding to horseradish peroxidase-conjugated human IgG in 20% DMSO/PBS solution by Protein A human IgG competitive ELISA. In short, it runs like this: as §1

SMILES strings stand for the structures. Activity calls are given as the source filed them. No cut-off for these calls is given here.

Chain of Low affinity immunoglobulin gamma Fc region receptor III-B (O75015 whole entry): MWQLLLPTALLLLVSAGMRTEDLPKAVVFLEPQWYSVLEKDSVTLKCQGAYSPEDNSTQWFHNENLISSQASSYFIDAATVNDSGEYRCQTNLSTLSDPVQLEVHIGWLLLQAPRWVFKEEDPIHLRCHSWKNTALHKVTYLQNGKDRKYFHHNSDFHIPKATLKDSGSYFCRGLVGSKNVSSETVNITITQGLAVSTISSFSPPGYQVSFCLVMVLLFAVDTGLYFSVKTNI

A word on the IC50: it is the point on the concentration scale where inhibition reaches its midpoint. `CC(Nc1nc(NCCO)nc(Nc2cccc(N)c2)n1)c1ccc(Nc2nc(NCCO)nc(Nc3cccc(N)c3)n2)cc1` (stereo unspecified): the IC50 entry in test [1] is “Not Active”.
For `Nc1ccc(CCNc2nc(Nc3ccc(CCNc4nc(NCCO)nc(Nc5cccc(N)c5)n4)cc3)nc(Nc3cccc(N)c3)n2)cc1`, the 50% inhibitory concentration (IC50) in test [1] (read-out: IC50) is 54 nM; in test [2], 83 nM; in test [3], 12000 nM; in test [4], 57000 nM. Further, the “fold change (FC)” value in test [5] is 2. Moreover, the result in test [6] and in test [7] was Active.
Regarding `OCCNc1nc(NCCc2ccc(Nc3nc(NCCO)nc(Nc4ccccc4F)n3)cc2)nc(Nc2ccccc2F)n1`, the half-inhibitory concentration (IC50) result in test [1] and in test [8] was “Not Active” each time.
With `Nc1cccc(Nc2nc(NCCO)nc(NCCc3ccc(Nc4nc(Nc5cccc(N)c5)nc(NC5CCNC5)n4)cc3)n2)c1` (stereo unspecified), the IC50 in test [1] (read-out: IC50) was found to be 233 nM.
Take `Nc1cccc(Nc2nc(NCCO)nc(NCCOCCNc3nc(NCCO)nc(Nc4cccc(N)c4)n3)n2)c1`: the half-inhibitory concentration (IC50) in test [1] (read-out: IC50) came to 70 nM; in test [8] (read-out: IC50), 5190 nM.
With `Nc1cccc(Nc2nc(NCCO)nc(Nc3ccc4c(c3)CCN4c3nc(NCCO)nc(Nc4cccc(N)c4)n3)n2)c1`, in test [1] (read-out: IC50), the half-maximal inhibitory concentration (IC50) stood at 80 nM.
The same measure, in the same setting: next, `CN1CCN(c2nc(Nc3ccc(CCNc4nc(NCCO)nc(Nc5cccc(N)c5)n4)cc3)nc(Nc3cccc(N)c3)n2)CC1`: 59 nM.
As to `NCCNc1nc(NCCO)nc(Nc2ccc(CCNc3nc(NCCO)nc(Nc4cccc(N)c4)n3)cc2)n1`, the IC50 in test [1] (read-out: IC50) worked out at 410 nM; in test [8] (read-out: IC50) it was 749 nM.
In the same order, the values of `Nc1cccc(Nc2nc(NCCO)nc(NCCc3ccc(Nc4nc(NCCO)nc(Nc5cccc(F)c5)n4)cc3)n2)c1` are 382 nM and 209 nM.
As for `Nc1cccc(Nc2nc(NCCO)nc(NCC(O)CNc3nc(NCCO)nc(Nc4cccc(N)c4)n3)n2)c1`, the IC50 in test [1] (read-out: IC50) came out at 56 nM.
Still for that read-out and setting: next, `CN(C)CCNc1nc(Nc2ccc(CCNc3nc(NCCO)nc(Nc4cccc(N)c4)n3)cc2)nc(Nc2cccc(N)c2)n1`: 89 nM.
As for `Nc1cccc(Nc2nc(NCCO)nc(NCCc3ccc(Nc4nc(NCCO)nc(NCCO)n4)cc3)n2)c1`, the concentration for half-maximal inhibition (IC50) in test [1] (read-out: IC50) was 94 nM; in test [8] (read-out: IC50), 81 nM.
On to `Nc1cccc(Nc2nc(NCCO)nc(NCCc3ccc(Nc4nc(NCC(O)c5cccc(N)c5)nc(Nc5cccc(N)c5)n4)cc3)n2)c1` (stereo unspecified), for which the IC50 in test [1] (read-out: IC50) amounted to 130 nM.
Same read-out and setting: next, `Nc1cccc(Nc2nc(NCCO)nc(NCCc3ccc(Nc4nc(NCCc5ccc(F)cc5)nc(Nc5cccc(N)c5)n4)cc3)n2)c1`: 531 nM.
On to `Nc1cccc(Nc2nc(NCCO)nc(Nc3cccc(Nc4nc(NCCO)nc(Nc5cccc(N)c5)n4)c3)n2)c1`, for which the IC50 in test [1] (read-out: IC50) was found to be 293 nM.
Consider `CS(=O)(=O)c1cccc(Nc2nc(NCCO)nc(Nc3ccc(CCNc4nc(NCCO)nc(Nc5cccc(N)c5)n4)cc3)n2)c1`, for which the IC50 in test [1] (read-out: IC50) stood at 243 nM; in test [8] (read-out: IC50) it was 192 nM.
In the case of `Nc1cccc(Nc2nc(NCCO)nc(NCCc3ccc(Nc4nc(NCCc5cccc(O)c5)nc(Nc5cccc(N)c5)n4)cc3)n2)c1`, the 50% inhibitory concentration (IC50) in test [1] (read-out: IC50) came to 118 nM.
The same measure, in the same setting: next, `CC(C)(CNc1nc(NCCO)nc(Nc2cccc(N)c2)n1)CNc1nc(NCCO)nc(Nc2cccc(N)c2)n1`: 41 nM; `Nc1cccc(CCNc2nc(Nc3ccc(CCNc4nc(NCCO)nc(Nc5cccc(N)c5)n4)cc3)nc(Nc3cccc(N)c3)n2)c1`: 119 nM; `Nc1cccc(Nc2nc(NCCO)nc(NCCNc3nc(NCCO)nc(Nc4cccc(N)c4)n3)n2)c1`: 58 nM.
The same measure, in the same setting: next, `Nc1cccc(Nc2nc(NCCO)nc(NCCc3ccc(Nc4nc(Nc5cccc(N)c5)nc(Nc5cccc(N)c5)n4)cc3)n2)c1`: 56 nM.
Still for that read-out and setting: next, `Nc1cccc(Nc2nc(NCCO)nc(NCCc3ccc(Nc4nc(NCCc5ccccc5)nc(Nc5cccc(N)c5)n4)cc3)n2)c1`: 449 nM; `Nc1cccc(Nc2nc(NCCO)nc(Nc3ccc(Nc4nc(NCCO)nc(Nc5cccc(N)c5)n4)cc3)n2)c1`: 157 nM.
Regarding `Nc1cccc(Nc2nc(NCCO)nc(NCCc3ccc(Nc4nc(NCCc5ccccc5N)nc(Nc5cccc(N)c5)n4)cc3)n2)c1`, the 50% inhibitory concentration (IC50) in test [1] (read-out: IC50) was found to be 185 nM.
In the case of `Nc1cccc(Nc2nc(NCCO)nc(NCCc3cccc(Nc4nc(NCCO)nc(Nc5cccc(N)c5)n4)c3)n2)c1`, the IC50 entry in test [1] was “Not Active”.
On to `Nc1cccc(Nc2nc(NCCO)nc(NCCCNc3nc(NCCO)nc(Nc4cccc(N)c4)n3)n2)c1`, for which, in test [1] (read-out: IC50), the half-inhibitory concentration (IC50) worked out at 56 nM.
`Nc1cccc(CNc2nc(Nc3ccc(CCNc4nc(NCCO)nc(Nc5cccc(N)c5)n4)cc3)nc(Nc3cccc(N)c3)n2)c1`: the half-inhibitory concentration (IC50) in test [1] (read-out: IC50) was 141 nM.
As to `Nc1cccc(Nc2nc(NCCO)nc(NCCc3ccc(Nc4nc(NCCO)nc(Nc5ccc(Cl)cc5)n4)cc3)n2)c1`, the IC50 in test [1] (read-out: IC50) turned out to be 841 nM; in test [8] (read-out: IC50) it was 893 nM.
For the molecule `N=C(N)CCNc1nc(NCCO)nc(NCCc2ccc(Nc3nc(NCCO)nc(Nc4cccc(F)c4)n3)cc2)n1`, the IC50 result in test [1] and in test [8] was “Not Active” in each case.
With `CN(C)c1ccc(CCNc2nc(Nc3ccc(CCNc4nc(NCCO)nc(Nc5cccc(N)c5)n4)cc3)nc(Nc3cccc(N)c3)n2)cc1`, the IC50 in test [1] (read-out: IC50) is 695 nM.
For `CN(C)c1nc(Nc2ccc(CCNc3nc(NCCO)nc(Nc4cccc(N)c4)n3)cc2)nc(Nc2cccc(N)c2)n1`, the IC50 in test [1] (read-out: IC50) is 89 nM.
On to `Nc1cccc(Nc2nc(NCCO)nc(NCCc3ccc(Nc4nc(NCCc5ccc(O)cc5)nc(Nc5cccc(N)c5)n4)cc3)n2)c1`, for which, in test [1], the half-maximal inhibitory concentration (IC50) result is given as “Not Active”.
As to `Nc1cccc(Nc2nc(NCCO)nc(NCCc3ccc(Nc4nc(NCCO)nc(Nc5ccc(F)cc5)n4)cc3)n2)c1`, the figures for the concentration for half-maximal inhibition (IC50) in test [1] (read-out: IC50) and in test [8] (read-out: IC50) were 361 nM and 204 nM, respectively.
`Nc1cccc(Nc2nc(NCCO)nc(NCCc3ccc(Nc4nc(NCCO)nc(Nc5cccc(N)c5)n4)cc3)n2)c1`: the 50% inhibitory concentration (IC50) in test [1] (read-out: IC50) is 84 nM; in test [8] (read-out: IC50), 144 nM.
In the case of `Nc1cccc(Nc2nc(NCCO)nc(NCCCCNc3nc(NCCO)nc(Nc4cccc(N)c4)n3)n2)c1`, the IC50 in test [1] (read-out: IC50) is 187 nM.

Source of the values: ChEMBL document CHEMBL1156811, “2,4,6-trisubstituted triazines as protein a mimetics for the treatment of autoimmune diseases” (J Med Chem, 2010).
